Entries after “also recorded” stand apart in the source; their conditions may differ.
Experiment: Phase 1 study CC-90011-ST-001: safety, adverse events
Format: in vivo, human
Summary of the method: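 Treated population: all patients given at least one oral dose of test compound (once weekly, 28-day cycles; expansion 60 mg). Adverse events were graded by NCI CTCAE v4.03. Dose reductions were permitted in any cycle, including cycle 1. Treatment could be interrupted for up to 4 weeks, until toxicity returned to grade ≤1 or baseline.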

[1] = dose escalation, n = 50, patients (%)
[2] = dose expansion, NEN, n = 16, patients (%)
[3] = dose expansion, R/R MZL, n = 3, patients (%)
[4] = dose expansion, n = 19, patients (%)

SMILES: COc1ccc(-c2c(-c3ccc(C#N)c(F)c3)nc(N3CCC(N)CC3)n(C)c2=O)cc1F [CC‐90011]
- TEAE any grade: Abdominal pain [1]: 7 (14)
- TEAE any grade: Acute kidney injury [1]: 1 (2)
- TEAE any grade: Anemia [1]: 14 (28)
- TEAE any grade: Arthralgia [1]: 9 (18)
- TEAE any grade: Back pain [1]: 7 (14)
- TEAE any grade: Bone pain [1]: 1 (2)
- TEAE any grade: Bronchitis [1]: 2 (4)
- TEAE any grade: Constipation [1]: 11 (22)
- TEAE any grade: Cough [1]: 6 (12)
- TEAE any grade: Decreased appetite [1]: 10 (20)
- TEAE any grade: Diarrhea [1]: 10 (20)
- TEAE any grade: Dizziness [1]: 3 (6)
- TEAE any grade: Dysgeusia [1]: 3 (6)
- TEAE any grade: Dyspnea [1]: 5 (10)
- TEAE any grade: Epistaxis [1]: 2 (4)
- TEAE any grade: Fatigue/asthenia [1]: 24 (48)
- TEAE any grade: Headache [1]: 5 (10)
- TEAE any grade: Hepatic pain [1]: 1 (2)
- TEAE any grade: Hypokalemia [1]: 5 (10)
- TEAE any grade: Increased ALT [1]: 6 (12)
- TEAE any grade: Increased AST [1]: 6 (12)
- TEAE any grade: Lipase increased [1]: 2 (4)
- TEAE any grade: Musculoskeletal pain [1]: 1 (2)
- TEAE any grade: Nausea [1]: 11 (22)
- TEAE any grade: Neutropenia [1]: 6 (12)
- TEAE any grade: Peripheral sensory neuropathy [1]: 2 (4)
- TEAE any grade: Pruritus [1]: 3 (6)
- TEAE any grade: Pyrexia [1]: 10 (20)
- TEAE any grade: Sciatica [1]: 1 (2)
- TEAE any grade: Thrombocytopenia [1]: 23 (46)
- TEAE any grade: Tumor pain [1]: 5 (10)
- TEAE any grade: Vomiting [1]: 14 (28)
- TEAE any grade: ≥1 event [1]: 48 (96)
- TEAE grade 3/4: Abdominal pain [1]: 0 (0)
- TEAE grade 3/4: Acute kidney injury [1]: 0 (0)
- TEAE grade 3/4: Anemia [1]: 3 (6)
- TEAE grade 3/4: Arthralgia [1]: 0 (0)
- TEAE grade 3/4: Back pain [1]: 0 (0)
- TEAE grade 3/4: Bone pain [1]: 1 (2)
- TEAE grade 3/4: Bronchitis [1]: 0 (0)
- TEAE grade 3/4: Constipation [1]: 0 (0)
- TEAE grade 3/4: Cough [1]: 0 (0)
- TEAE grade 3/4: Decreased appetite [1]: 1 (2)
- TEAE grade 3/4: Diarrhea [1]: 1 (2)
- TEAE grade 3/4: Dizziness [1]: 0 (0)
- TEAE grade 3/4: Dysgeusia [1]: 0 (0)
- TEAE grade 3/4: Dyspnea [1]: 0 (0)
- TEAE grade 3/4: Epistaxis [1]: 0 (0)
- TEAE grade 3/4: Fatigue/asthenia [1]: 1 (2)
- TEAE grade 3/4: Headache [1]: 0 (0)
- TEAE grade 3/4: Hepatic pain [1]: 0 (0)
- TEAE grade 3/4: Hypokalemia [1]: 1 (2)
- TEAE grade 3/4: Increased ALT [1]: 2 (4)
- TEAE grade 3/4: Increased AST [1]: 1 (2)
- TEAE grade 3/4: Lipase increased [1]: 2 (4)
- TEAE grade 3/4: Musculoskeletal pain [1]: 0 (0)
- TEAE grade 3/4: Nausea [1]: 0 (0)
- TEAE grade 3/4: Neutropenia [1]: 4 (8)
- TEAE grade 3/4: Peripheral sensory neuropathy [1]: 0 (0)
- TEAE grade 3/4: Pruritus [1]: 0 (0)
- TEAE grade 3/4: Pyrexia [1]: 0 (0)
- TEAE grade 3/4: Sciatica [1]: 0 (0)
- TEAE grade 3/4: Thrombocytopenia [1]: 12 (24)
- TEAE grade 3/4: Tumor pain [1]: 1 (2)
- TEAE grade 3/4: Vomiting [1]: 0 (0)
- TEAE grade 3/4: ≥1 event [1]: 24 (48)
- TEAE leading to treatment discontinuation (dose expansion): No patients; also recorded: none of the TEAEs
- febrile neutropenia (dose expansion): no febrile neutropenia was observed
- anemia leading to a dose reduction, patients (dose expansion, 19 patients): 5%
- hematologic events leading to a dose interruption, patients (dose expansion, 19 patients): 47%
- neutropenia leading to a dose reduction, patients (dose expansion, 19 patients): 5%
- patients with at least one TEAE leading to a dose interruption (dose expansion, 19 patients): 58%
- patients with at least one TEAE leading to a dose reduction (dose expansion, 19 patients): 26%
- thrombocytopenia leading to a dose reduction, patients (dose expansion, 19 patients): 26%
- TRAE grade 3/4: Thrombocytopenia (dose expansion, NEN cohort, n=16): 6 n (%)
- TEAE any grade: Abdominal pain [2]: 0 (0)
- TEAE any grade: Acute kidney injury [2]: 1 (6)
- TEAE any grade: Anemia [2]: 6 (38)
- TEAE any grade: Arthralgia [2]: 6 (38)
- TEAE any grade: Back pain [2]: 1 (6)
- TEAE any grade: Bone pain [2]: 2 (13)
- TEAE any grade: Bronchitis [2]: 2 (13)
- TEAE any grade: Constipation [2]: 5 (31)
- TEAE any grade: Cough [2]: 3 (19)
- TEAE any grade: Decreased appetite [2]: 3 (19)
- TEAE any grade: Diarrhea [2]: 5 (31)
- TEAE any grade: Dizziness [2]: 2 (13)
- TEAE any grade: Dysgeusia [2]: 4 (25)
- TEAE any grade: Dyspnea [2]: 2 (13)
- TEAE any grade: Epistaxis [2]: 3 (19)
- TEAE any grade: Fatigue/asthenia [2]: 9 (56)
- TEAE any grade: Headache [2]: 0 (0)
- TEAE any grade: Hepatic pain [2]: 2 (13)
- TEAE any grade: Hypokalemia [2]: 2 (13)
- TEAE any grade: Increased ALT [2]: 0 (0)
- TEAE any grade: Increased AST [2]: 1 (6)
- TEAE any grade: Lipase increased [2]: 2 (13)
- TEAE any grade: Musculoskeletal pain [2]: 1 (6)
- TEAE any grade: Nausea [2]: 5 (31)
- TEAE any grade: Neutropenia [2]: 3 (19)
- TEAE any grade: Peripheral sensory neuropathy [2]: 2 (13)
- TEAE any grade: Pruritus [2]: 2 (13)
- TEAE any grade: Pyrexia [2]: 0 (0)
- TEAE any grade: Sciatica [2]: 2 (13)
- TEAE any grade: Tumor pain [2]: 0 (0)
- TEAE any grade: Vomiting [2]: 2 (13)
- TEAE grade 3/4: Abdominal pain [2]: 0 (0)
- TEAE grade 3/4: Acute kidney injury [2]: 0 (0)
- TEAE grade 3/4: Anemia [2]: 1 (6)
- TEAE grade 3/4: Arthralgia [2]: 0 (0)
- TEAE grade 3/4: Back pain [2]: 0 (0)
- TEAE grade 3/4: Bone pain [2]: 0 (0)
- TEAE grade 3/4: Bronchitis [2]: 0 (0)
- TEAE grade 3/4: Constipation [2]: 0 (0)
- TEAE grade 3/4: Cough [2]: 0 (0)
- TEAE grade 3/4: Decreased appetite [2]: 0 (0)
- TEAE grade 3/4: Diarrhea [2]: 0 (0)
- TEAE grade 3/4: Dizziness [2]: 0 (0)
- TEAE grade 3/4: Dysgeusia [2]: 0 (0)
- TEAE grade 3/4: Dyspnea [2]: 0 (0)
- TEAE grade 3/4: Epistaxis [2]: 0 (0)
- TEAE grade 3/4: Headache [2]: 0 (0)
- TEAE grade 3/4: Hepatic pain [2]: 1 (6)
- TEAE grade 3/4: Hypokalemia [2]: 0 (0)
- TEAE grade 3/4: Increased ALT [2]: 0 (0)
- TEAE grade 3/4: Increased AST [2]: 0 (0)
- TEAE grade 3/4: Lipase increased [2]: 0 (0)
- TEAE grade 3/4: Musculoskeletal pain [2]: 0 (0)
- TEAE grade 3/4: Nausea [2]: 0 (0)
- TEAE grade 3/4: Peripheral sensory neuropathy [2]: 0 (0)
- TEAE grade 3/4: Pruritus [2]: 0 (0)
- TEAE grade 3/4: Pyrexia [2]: 0 (0)
- TEAE grade 3/4: Sciatica [2]: 0 (0)
- TEAE grade 3/4: Tumor pain [2]: 0 (0)
- TEAE grade 3/4: Vomiting [2]: 0 (0)
- TEAE any grade: Abdominal pain [3]: 0 (0)
- TEAE any grade: Acute kidney injury [3]: 1 (33)
- TEAE any grade: Anemia [3]: 1 (33)
- TEAE any grade: Arthralgia [3]: 0 (0)
- TEAE any grade: Back pain [3]: 0 (0)
- TEAE any grade: Bone pain [3]: 1 (33)
- TEAE any grade: Bronchitis [3]: 0 (0)
- TEAE any grade: Constipation [3]: 1 (33)
- TEAE any grade: Cough [3]: 1 (33)
- TEAE any grade: Decreased appetite [3]: 0 (0)
- TEAE any grade: Diarrhea [3]: 0 (0)
- TEAE any grade: Dizziness [3]: 0 (0)
- TEAE any grade: Dysgeusia [3]: 0 (0)
- TEAE any grade: Dyspnea [3]: 1 (33)
- TEAE any grade: Epistaxis [3]: 0 (0)
- TEAE any grade: Headache [3]: 0 (0)
- TEAE any grade: Hepatic pain [3]: 0 (0)
- TEAE any grade: Hypokalemia [3]: 0 (0)
- TEAE any grade: Increased ALT [3]: 0 (0)
- TEAE any grade: Increased AST [3]: 0 (0)
- TEAE any grade: Lipase increased [3]: 0 (0)
- TEAE any grade: Musculoskeletal pain [3]: 0 (0)
- TEAE any grade: Nausea [3]: 1 (33)
- TEAE any grade: Neutropenia [3]: 1 (33)
- TEAE any grade: Peripheral sensory neuropathy [3]: 0 (0)
- TEAE any grade: Pruritus [3]: 0 (0)
- TEAE any grade: Pyrexia [3]: 0 (0)
- TEAE any grade: Sciatica [3]: 0 (0)
- TEAE any grade: Tumor pain [3]: 1 (33)
- TEAE any grade: Vomiting [3]: 0 (0)
- TEAE grade 3/4: Abdominal pain [3]: 0 (0)
- TEAE grade 3/4: Acute kidney injury [3]: 0 (0)
- TEAE grade 3/4: Anemia [3]: 0 (0)
- TEAE grade 3/4: Arthralgia [3]: 0 (0)
- TEAE grade 3/4: Back pain [3]: 0 (0)
- TEAE grade 3/4: Bone pain [3]: 0 (0)
- TEAE grade 3/4: Bronchitis [3]: 0 (0)
- TEAE grade 3/4: Constipation [3]: 0 (0)
- TEAE grade 3/4: Cough [3]: 0 (0)
- TEAE grade 3/4: Decreased appetite [3]: 0 (0)
- TEAE grade 3/4: Diarrhea [3]: 0 (0)
- TEAE grade 3/4: Dizziness [3]: 0 (0)
- TEAE grade 3/4: Dysgeusia [3]: 0 (0)
- TEAE grade 3/4: Dyspnea [3]: 0 (0)
- TEAE grade 3/4: Epistaxis [3]: 0 (0)
- TEAE grade 3/4: Fatigue/asthenia [3]: 0 (0)
- TEAE grade 3/4: Headache [3]: 0 (0)
- TEAE grade 3/4: Hepatic pain [3]: 0 (0)
- TEAE grade 3/4: Hypokalemia [3]: 0 (0)
- TEAE grade 3/4: Increased ALT [3]: 0 (0)
- TEAE grade 3/4: Increased AST [3]: 0 (0)
- TEAE grade 3/4: Lipase increased [3]: 0 (0)
- TEAE grade 3/4: Musculoskeletal pain [3]: 0 (0)
- TEAE grade 3/4: Nausea [3]: 0 (0)
- TEAE grade 3/4: Peripheral sensory neuropathy [3]: 0 (0)
- TEAE grade 3/4: Pruritus [3]: 0 (0)
- TEAE grade 3/4: Pyrexia [3]: 0 (0)
- TEAE grade 3/4: Sciatica [3]: 0 (0)
- TEAE grade 3/4: Thrombocytopenia [3]: 0 (0)
- TEAE grade 3/4: Tumor pain [3]: 0 (0)
- TEAE grade 3/4: Vomiting [3]: 0 (0)
- TEAE any grade: ≥1 event [4]: 19 (100)
- TEAE grade 3/4: ≥1 event [4]: 13 (68)
- Serious TEAE: Anemia (dose expansion, n=19): 1 n (%)
- Serious TEAE: Biliary tract infection (dose expansion, n=19): 1 n (%)
- Serious TEAE: Chest pain (dose expansion, n=19): 1 n (%)
- Serious TEAE: Fatigue (dose expansion, n=19): 1 n (%)
- Serious TEAE: General health deterioration (dose expansion, n=19): 1 n (%)
- Serious TEAE: Hepatic hemorrhage (dose expansion, n=19): 1 n (%)
- Serious TEAE: Hepatic pain (dose expansion, n=19): 1 n (%)
- Serious TEAE: Oxygen saturation decreased (dose expansion, n=19): 1 n (%)
- Serious TEAE: Pulmonary hemorrhage (dose expansion, n=19): 1 n (%)
- Serious TEAE: Respiratory failure (dose expansion, n=19): 1 n (%)
- Serious TEAE: Thrombocytopenia (dose expansion, n=19): 1 n (%)
- Serious TEAE: Upper respiratory tract infection (dose expansion, n=19): 1 n (%)
- TEAE with an outcome of death (dose expansion, upper respiratory tract infection, not considered treatment-related): One patient
- new safety concerns or late toxicities with longer follow-up (follow-up of approximately 5 years and >4 years of treatment): No new safety concerns or late toxicities were identified

— article PMC9540525 (Cancer, 2022)
